Converted amounts (≈) assume the structure as drawn.
Experiments:
Format in all cases: functional
Streptococcus pyogenes [1] = assay: Antibacterial activity against erythromycin-susceptible Streptococcus pyogenes 07U086 by broth microdilution method
Procedure, shortened: (§1)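 Strains were ATCC reference strains or clinical isolates from China's national antimicrobial resistance surveillance network (MOHNARIN). In vitro activity was measured by broth microdilution following NCCLS recommendations. Results are reported as minimum inhibitory concentration (MIC) in mg/L.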

Streptococcus pneumoniae [2] = assay: Antibacterial activity against erythromycin-resistant Streptococcus pneumoniae 07P390 by broth microdilution method
Procedure, shortened: (§2)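 Clinical isolates were supplied by China's Ministry of Health National Antimicrobial Resistance Investigation Net (MOHNARIN). Activity was reported as minimum inhibitory concentration (MIC), determined by broth microdilution following NCCLS recommendations.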

Haemophilus influenzae [3] = assay: Antibacterial activity against erythromycin-susceptible Haemophilus influenzae 07O339 by broth microdilution method; procedure, shortened: as §1
[4] = tested on: Staphylococcus epidermidis; assay: Antibacterial activity against methicillin-resistant Staphylococcus epidermidis 07A066 by broth microdilution method; procedure, shortened: as §2
[5] = tested on: Staphylococcus epidermidis; assay: Antibacterial activity against methicillin-susceptible Staphylococcus epidermidis 07T202 by broth microdilution method; procedure, shortened: as §1
Staphylococcus aureus [6] = assay: Antibacterial activity against methicillin-susceptible Staphylococcus aureus ATCC 29213 by broth microdilution method; procedure, shortened: as §1
Haemophilus influenzae [7] = assay: Antibacterial activity against erythromycin-susceptible Haemophilus influenzae ATCC 49247 by broth microdilution method; procedure, shortened: as §1
Haemophilus influenzae [8] = assay: Antibacterial activity against erythromycin-susceptible Haemophilus influenzae 07O394 by broth microdilution method; procedure, shortened: as §1
Streptococcus pyogenes [9] = assay: Antibacterial activity against erythromycin-resistant Streptococcus pyogenes 03-233 by broth microdilution method; procedure, shortened: as §2
Streptococcus pneumoniae [10] = assay: Antibacterial activity against erythromycin-susceptible Streptococcus pneumoniae ATCC 49619 by broth microdilution method; procedure, shortened: as §1
Streptococcus pneumoniae [11] = assay: Antibacterial activity against erythromycin-resistant Streptococcus pneumoniae 07D201 by broth microdilution method; procedure, shortened: as §2
Haemophilus influenzae [12] = assay: Antibacterial activity against erythromycin-susceptible Haemophilus influenzae 07O114 by broth microdilution method; procedure, shortened: as §1
[13] = tested on: Staphylococcus epidermidis; assay: Antibacterial activity against methicillin-resistant Staphylococcus epidermidis 07R066 by broth microdilution method; procedure, shortened: as §2
Streptococcus pyogenes [14] = assay: Antibacterial activity against erythromycin-susceptible Streptococcus pyogenes 07U084 by broth microdilution method; procedure, shortened: as §1
Streptococcus pneumoniae [15] = assay: Antibacterial activity against erythromycin-susceptible Streptococcus pneumoniae 07H252 by broth microdilution method; procedure, shortened: as §1
[16] = tested on: Staphylococcus epidermidis; assay: Antibacterial activity against methicillin-susceptible Staphylococcus epidermidis 07C134 by broth microdilution method; procedure, shortened: as §2
Staphylococcus aureus [17] = assay: Antibacterial activity against methicillin-susceptible Staphylococcus aureus ANS46 by broth microdilution method; procedure, shortened: as §1
Streptococcus pyogenes [18] = assay: Antibacterial activity against erythromycin-resistant Streptococcus pyogenes 01-533 by broth microdilution method; procedure, shortened: as §2

Structure (SMILES) | MIC (Streptococcus pyogenes [1]) [µg/mL] | MIC (Streptococcus pneumoniae [2]) [µg/mL] | MIC (Haemophilus influenzae [3]) [µg/mL] | MIC [4] [µg/mL] | MIC [5] [µg/mL] | MIC (Staphylococcus aureus [6]) [µg/mL] | MIC (Haemophilus influenzae [7]) [µg/mL] | MIC (Haemophilus influenzae [8]) [µg/mL] | MIC (Streptococcus pyogenes [9]) [µg/mL] | MIC (Streptococcus pneumoniae [10]) [µg/mL] | MIC (Streptococcus pneumoniae [11]) [µg/mL] | MIC (Haemophilus influenzae [12]) [µg/mL] | MIC [13] [µg/mL] | MIC (Streptococcus pyogenes [14]) [µg/mL] | MIC (Streptococcus pneumoniae [15]) [µg/mL] | MIC [16] [µg/mL] | MIC (Staphylococcus aureus [17]) [µg/mL] | MIC (Streptococcus pyogenes [18]) [µg/mL]
CC[C@H]1OC(=O)[C@H](C)C(=O)[C@H](C)[C@@H](O[C@@H]2O[C@H](C)C[C@H](N(C)C)[C@H]2O)[C@@](C)(OC)C[C@@H](C)C(=O)/C(C)=C/[C@]1(C)OC(=O)NCCCSc1nc2ccccc2o1 | 2 (≈ 2.49 µM) | > 16 | > 16 | 4 (≈ 4.98 µM) | > 16 | 4 (≈ 4.98 µM) | > 16 | > 16 | > 16 | 2 (≈ 2.49 µM) | > 16 | > 16 | 4 (≈ 4.98 µM) | 2 (≈ 2.49 µM) | 16 (≈ 19.9 µM) | 4 (≈ 4.98 µM) | > 16 | > 16
CC[C@H]1OC(=O)[C@H](C)C(=O)[C@H](C)[C@@H](O[C@@H]2O[C@H](C)C[C@H](N(C)C)[C@H]2O)[C@](C)(OC)C[C@@H](C)C(=O)[C@H](C)[C@H]2N(CCCCn3cnc(-c4cccnc4)c3)C(=O)O[C@]12C [TELITHROMYCIN] | 0.062 (≈ 0.0764 µM) | 0.031 (≈ 0.0382 µM) | 4 (≈ 4.93 µM) | 0.125 (≈ 0.154 µM) | > 16 | 0.125 (≈ 0.154 µM) | 4 (≈ 4.93 µM) | 4 (≈ 4.93 µM) | 2 (≈ 2.46 µM) | 0.031 (≈ 0.0382 µM) | 1 (≈ 1.23 µM) | 4 (≈ 4.93 µM) | 0.125 (≈ 0.154 µM) | 0.062 (≈ 0.0764 µM) | 0.062 (≈ 0.0764 µM) | 0.125 (≈ 0.154 µM) | > 16 | 0.25 (≈ 0.308 µM)
CC[C@H]1OC(=O)[C@H](C)C(=O)[C@H](C)[C@@H](O[C@@H]2O[C@H](C)C[C@H](N(C)C)[C@H]2O)[C@@](C)(OC)C[C@@H](C)C(=O)[C@H](C)[C@H]2N(CCCSc3nnc(C)s3)C(=O)O[C@]12C | 0.031 (≈ 0.0395 µM) | 0.125 (≈ 0.159 µM) | 2 (≈ 2.55 µM) | 0.125 (≈ 0.159 µM) | > 32 | 0.25 (≈ 0.318 µM) | 2 (≈ 2.55 µM) | 2 (≈ 2.55 µM) | > 32 | ≤ 0.016 | 16 (≈ 20.4 µM) | 2 (≈ 2.55 µM) | 2 (≈ 2.55 µM) | ≤ 0.016 | ≤ 0.016 | 0.125 (≈ 0.159 µM) | > 32 | 1 (≈ 1.27 µM)
CC[C@H]1OC(=O)[C@H](C)C(=O)[C@H](C)[C@@H](O[C@@H]2O[C@H](C)C[C@H](N(C)C)[C@H]2O)[C@@](C)(OC)C[C@@H](C)C(=O)[C@H](C)[C@H]2N(CCCSc3nc(-c4cccnc4)c[nH]3)C(=O)O[C@]12C | 0.031 (≈ 0.0373 µM) | 0.031 (≈ 0.0373 µM) | 2 (≈ 2.41 µM) | 0.125 (≈ 0.151 µM) | 32 (≈ 38.6 µM) | 0.125 (≈ 0.151 µM) | 2 (≈ 2.41 µM) | 2 (≈ 2.41 µM) | 1 (≈ 1.2 µM) | 0.062 (≈ 0.0747 µM) | 4 (≈ 4.82 µM) | 2 (≈ 2.41 µM) | 0.125 (≈ 0.151 µM) | 0.031 (≈ 0.0373 µM) | 0.25 (≈ 0.301 µM) | 0.125 (≈ 0.151 µM) | > 32 | 0.125 (≈ 0.151 µM)
CC[C@H]1OC(=O)[C@H](C)C(=O)[C@H](C)[C@@H](O[C@@H]2O[C@H](C)C[C@H](N(C)C)[C@H]2O)[C@@](C)(OC)C[C@@H](C)C(=O)[C@H](C)[C@H]2N(CCCSc3ccoc3C)C(=O)O[C@]12C | 0.125 (≈ 0.163 µM) | 0.25 (≈ 0.326 µM) | 16 (≈ 20.9 µM) | 0.25 (≈ 0.326 µM) | > 16 | 0.25 (≈ 0.326 µM) | 16 (≈ 20.9 µM) | 16 (≈ 20.9 µM) | > 16 | 0.031 (≈ 0.0404 µM) | > 16 | 8 (≈ 10.4 µM) | 0.25 (≈ 0.326 µM) | 0.125 (≈ 0.163 µM) | 1 (≈ 1.3 µM) | 0.25 (≈ 0.326 µM) | > 16 | 0.5 (≈ 0.652 µM)
CC[C@H]1OC(=O)[C@H](C)C(=O)[C@H](C)[C@@H](O[C@@H]2O[C@H](C)C[C@H](N(C)C)[C@H]2O)[C@@](C)(OC)C[C@@H](C)C(=O)[C@H](C)[C@H]2N(CCCSc3nc(-c4ccccc4)cs3)C(=O)O[C@]12C | 0.25 (≈ 0.295 µM) | 0.25 (≈ 0.295 µM) | 32 (≈ 37.8 µM) | 0.5 (≈ 0.591 µM) | 32 (≈ 37.8 µM) | 0.5 (≈ 0.591 µM) | 16 (≈ 18.9 µM) | 32 (≈ 37.8 µM) | 32 (≈ 37.8 µM) | 0.25 (≈ 0.295 µM) | 8 (≈ 9.45 µM) | 32 (≈ 37.8 µM) | 0.5 (≈ 0.591 µM) | 0.25 (≈ 0.295 µM) | 0.5 (≈ 0.591 µM) | 0.5 (≈ 0.591 µM) | 32 (≈ 37.8 µM) | 1 (≈ 1.18 µM)
CC[C@H]1OC(=O)[C@H](C)C(=O)[C@H](C)[C@@H](O[C@@H]2O[C@H](C)C[C@H](N(C)C)[C@H]2O)[C@@](C)(OC)C[C@@H](C)C(=O)[C@H](C)[C@H]2N(CCCSc3nc(C)cc(C)n3)C(=O)O[C@]12C | 0.125 (≈ 0.158 µM) | 1 (≈ 1.26 µM) | 4 (≈ 5.04 µM) | 0.5 (≈ 0.63 µM) | > 32 | 0.5 (≈ 0.63 µM) | 4 (≈ 5.04 µM) | 8 (≈ 10.1 µM) | > 32 | 0.062 (≈ 0.0782 µM) | > 32 | 8 (≈ 10.1 µM) | 0.5 (≈ 0.63 µM) | 0.125 (≈ 0.158 µM) | 2 (≈ 2.52 µM) | 0.5 (≈ 0.63 µM) | > 32 | 2 (≈ 2.52 µM)
CC[C@H]1OC(=O)[C@H](C)[C@@H](O[C@H]2C[C@@](C)(OC)[C@@H](O)[C@H](C)O2)[C@H](C)[C@@H](O[C@@H]2O[C@H](C)C[C@H](N(C)C)[C@H]2O)[C@](C)(OC)C[C@@H](C)C(=O)[C@H](C)[C@@H](O)[C@]1(C)O [CLARITHROMYCIN] | 0.031 (≈ 0.0414 µM) | 2 (≈ 2.67 µM) | 8 (≈ 10.7 µM) | 8 (≈ 10.7 µM) | > 32 | 0.25 (≈ 0.334 µM) | 4 (≈ 5.35 µM) | 8 (≈ 10.7 µM) | > 32 | 0.031 (≈ 0.0414 µM) | > 32 | 4 (≈ 5.35 µM) | 0.125 (≈ 0.167 µM) | 0.031 (≈ 0.0414 µM) | 0.062 (≈ 0.0829 µM) | 0.25 (≈ 0.334 µM) | > 32 | 2 (≈ 2.67 µM)
CC[C@H]1OC(=O)[C@H](C)C(=O)[C@H](C)[C@@H](O[C@@H]2O[C@H](C)C[C@H](N(C)C)[C@H]2O)[C@@](C)(OC)C[C@@H](C)C(=O)/C(C)=C/[C@]1(C)OC(=O)NCCCSc1ncnc2[nH]ncc12 | 0.25 (≈ 0.311 µM) | 16 (≈ 19.9 µM) | > 16 | 0.5 (≈ 0.621 µM) | > 16 | 0.5 (≈ 0.621 µM) | > 16 | > 16 | > 16 | 0.5 (≈ 0.621 µM) | > 16 | > 16 | 0.5 (≈ 0.621 µM) | 0.25 (≈ 0.311 µM) | 8 (≈ 9.94 µM) | 0.5 (≈ 0.621 µM) | > 16 | 8 (≈ 9.94 µM)
